In the RNAGym collection of RNA variant scans (doi:10.1126/science.aae0568):
This sample holds only a part of the variants without activity.

B1: tRNA (parent)
chain: GUUCCGUUGGCGUAAUGGUAACGCGUCUCCCUCCUAAGGAGAAGACUGCGGGUUCGAGUCCCGUACGGAACG

Variants of: B1
Assay: yeast fitness relative to wild type (ratio to wild type); higher = fitter; tRNA-Arg(CCU), competitive growth, 37 C, YPD
Summary of the method: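 Genotype frequency changes were the basis for Darwinian fitness relative to wild type. The frequencies came from 100-nucleotide paired-end sequencing of gene amplicons from the start population and each end population of pooled yeast strains with tRNA-Arg(CCU) gene variants at the native locus. Competition ran in YPD at 37°C for 24 hours in six replicates, genotypes needed ≥ 100 starting reads, and estimates < 0.5 were set to 0.5.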

Row | Variant | yeast fitness
1 | C5A G17C A70C | ≤ 0.5
2 | C5G A20C C27A G39A C61G | ≤ 0.5
3 | C5G A15G A42C | 0.544
4 | C5G A15U C24A | 0.654
5 | C5A G52A G68A | ≤ 0.5
6 | C5G A15G U16A A20G U28A C30A C33A A36U G63A A69C | ≤ 0.5
7 | C5G A14C G18A A40G C46U C49U U53A | ≤ 0.5
8 | C5A U8C G52A G58C | ≤ 0.5
9 | C5A G12A U47A | ≤ 0.5
10 | C5A U28C G63C | 0.534
11 | C5G A20G | 0.965
12 | C5G A20G A42U | 0.66
13 | C5G A14G C33A G56A U59C C61A | ≤ 0.5
14 | C5A G23A C24U | 0.561
15 | C5A U16A A42C | ≤ 0.5
16 | C5A G12C U47C | ≤ 0.5
17 | C5G A15C A42C G52A U53A | ≤ 0.5
18 | C5G A20U U54A | ≤ 0.5
19 | C5A G9A | 0.975
20 | C5A G9C | 0.627
21 | C5A U7C C31U | 0.605
22 | C5A U7C U19C | ≤ 0.5
23 | C5A G9A C29U | 0.547
24 | C5A U32C A65C | 0.68

Row | Variant | yeast fitness
25 | C5A U7C U19A G38C A42G C49G C55A A57C | ≤ 0.5
26 | C5A U32A A36C | ≤ 0.5
27 | C5A U19A C27U C55U | ≤ 0.5
28 | C5G A15G U16A A20G U28A C30A C33A A36U | 0.553
29 | C5G A14C G44C | ≤ 0.5
30 | C5G A15G U16A A20G U28A C30A C33A A36U A69U | ≤ 0.5
31 | C5G A15G U16A A20G U28A C30A C33A A36U A69C | 0.578
32 | C5G A14U U16C G18A A21U A42G G68A | ≤ 0.5
33 | C5A G12A U35A A42G A65U | ≤ 0.5
34 | C5A U16C A42U A57G | ≤ 0.5
35 | C5G A14U U16C G18C U32A | 0.556
36 | C5A G17A G67C | 0.662
37 | C5A G12A | 0.788
38 | C5A G12A A45G G67A | ≤ 0.5
39 | C5A U13A A45C A69C | 0.542
40 | C5A G67A A69U | 0.523
41 | C5A U35A | 0.73
42 | C5A U35G | 0.636
43 | C5A G18A G25A C31U | ≤ 0.5
44 | C5A G17C A57G C66U | ≤ 0.5
45 | C5A G63C | 0.761
46 | C5G A20U G51C | ≤ 0.5
47 | C5A G12C C34U A37G | 0.562
48 | C5G A14C C30U C49U C61A | ≤ 0.5

Row | Variant | yeast fitness
49 | C5A U8C U13C A40G | 0.522
50 | C5G A15G C66U | ≤ 0.5
51 | C5A U53C C62U | ≤ 0.5
52 | C5A G56A | 1
53 | C5A G56C | 0.666
54 | C5G A20C C24U G68A | ≤ 0.5
55 | C5G A20U G41C | ≤ 0.5
56 | C5A U19A C62A A69U | ≤ 0.5
57 | C5A G18C G67C | 0.561
58 | C5A U8C A21G A45C G56C | 0.554
59 | C5A G12A U35A A42G A65C C66A | 0.6
60 | C5A G23C G48C C61A | ≤ 0.5
61 | C5G A15G A36G A45C G50U | ≤ 0.5
62 | C5A U7A | 0.636
63 | C5A U7C | 0.655
64 | C5G A20G C34A A40U | ≤ 0.5
65 | C5A G48C C62U | 0.629
66 | C5G A21C A45G | 0.512
67 | C5A G17C U28C | ≤ 0.5
68 | C5G A14G C33A G56A C61A | 0.583
69 | C5A G23A C46U G50C C61A A70C | ≤ 0.5
70 | C5A G12A U35G A69C | ≤ 0.5
71 | C5A G44A | 0.716
72 | C5A G44C | 0.8

Row | Variant | yeast fitness
73 | C5A G18A A69U | ≤ 0.5
74 | C5A G41A | 0.873
75 | C5A G9C U47G G68U | ≤ 0.5
76 | C5A G9C A42C C49G G68A | ≤ 0.5
77 | C5G A21C A45U C46U | ≤ 0.5
78 | C5G A14G G63C | ≤ 0.5
79 | C5A G10A G39A U53G | ≤ 0.5
80 | C5G A14C A37G C46U G68C | ≤ 0.5
81 | C5A U53A | 0.722
82 | C5A U13G C24G C31A | 0.514
83 | C5A U8C C11U G18A C31A A37U G67C | ≤ 0.5
84 | C5G A20U C46U | 0.601
85 | C5A U47C G51A A65C | ≤ 0.5
86 | C5A U19A G38C A57C C62U | ≤ 0.5
87 | C5A G38C G51A G58A | 0.506
88 | C5G A15U G44C G50A U54A | ≤ 0.5
89 | C5A U19A C30G | 0.594
90 | C5A G18A C30U G48C G68C | 0.54
91 | C5G A15G U28C C30U A69U | ≤ 0.5
92 | C5G A20G C22G C29G G63C A69U | 0.527
93 | C5A G18A G25A C31U C61U | 0.562
94 | C5G A14U G38C G39C C61U | ≤ 0.5
95 | C5A G17C | 0.652
96 | C5A G17A | 0.851

Row | Variant | yeast fitness
97 | C5A G10C U19C C24G | ≤ 0.5
98 | C5G A14U G38A A40U G50C C60G A70G | ≤ 0.5
99 | C5A U26A C31A C49U | ≤ 0.5
100 | C5A G18A C30U G48C | ≤ 0.5
101 | C5G A15U G58A G67A | 0.626
102 | C5A U7C C62U | ≤ 0.5
103 | C5A U28G | 0.609
104 | C5A G9C A36U G50A | 0.536
105 | C5G A20G C30A C34G | ≤ 0.5
106 | C5G A14U G25A G48C C61A | 0.528
107 | C5A U13G C34G C62G | ≤ 0.5
108 | C5A U47A C55A G68A | ≤ 0.5
109 | C5A G12A G18A A69C | ≤ 0.5
110 | C5A G9C A21U | ≤ 0.5
111 | C5G A15C U28A G41C U64G | ≤ 0.5
112 | C5A G50A | 0.87
113 | C5A G17A A42G | 0.555
114 | C5A U19A G38C U53C C61G G67A A69C | ≤ 0.5
115 | C5A U35G A69C | ≤ 0.5
116 | C5G A14U A43G G67C | 0.56
117 | C5G A14U G25A G48C C61A C62U | ≤ 0.5
118 | C5G A14C U16A C30U G38C G41C C66U | ≤ 0.5
119 | C5A G41A A57U | ≤ 0.5
120 | C5G A14C A37G G52U C62G | ≤ 0.5

Row | Variant | yeast fitness
121 | C5A G39A U59A | ≤ 0.5
122 | C5A G18A C61G U64C | ≤ 0.5
123 | C5G A14C C29U C33G A65C | ≤ 0.5
124 | C5A G39A G56C | ≤ 0.5
125 | C5G A20U G25A G41A C55G U64G | 0.534
126 | C5A U13G C34G A45U | 0.619
127 | C5A G17C C30A A65C | ≤ 0.5
128 | C5A G17C C27U A57C | ≤ 0.5
129 | C5G A20G A36C | 0.52
130 | C5A G25C C30U | 0.576
131 | C5A G25C A57C G67A A69U | 0.525
132 | C5A U16A C62U | ≤ 0.5
133 | C5A U28G A65U | ≤ 0.5
134 | C5G A14U A37U A45C | ≤ 0.5
135 | C5A G48A C60A | ≤ 0.5
136 | C5A U16G C27U C29U A36U G41A | 0.589
137 | C5A G17A A42G U64A | 0.606
138 | C5A U54C A65U | ≤ 0.5
139 | C5A U13A A70C | ≤ 0.5
140 | C5A U35G G41A G56A | ≤ 0.5
141 | C5A G67A | 0.933
142 | C5A U19A | 0.843
143 | C5A G17C G25A | ≤ 0.5
144 | C5A U16C A21C C33U A40G G63C | ≤ 0.5

Row | Variant | yeast fitness
145 | C5G A14C C29A C31G A36G U54A | ≤ 0.5
146 | C5A G10C G12A G23A U64A | ≤ 0.5
147 | C5A U7C C34A G41C C60U A70U | ≤ 0.5
148 | C5A G12A C24U C29U C30A | ≤ 0.5
149 | C5A G44C U54C | 0.556
150 | C5A G10C U26C G39C C61U | ≤ 0.5
151 | C5G A14U | 0.607
152 | C5G A14C | 0.625
153 | C5G A20U A37G | ≤ 0.5
154 | C5G A20C C34G | ≤ 0.5
155 | C5G A20U C30U C62U | ≤ 0.5
156 | C5G A21C A69C | ≤ 0.5
157 | C5A U7C G63C | ≤ 0.5
158 | C5G A15C C29A C61G | ≤ 0.5
159 | C5G A20C C29G | 0.538
160 | C5G A15G C27G C30A | ≤ 0.5
161 | C5A U16C C33U G63C | ≤ 0.5
162 | C5G A15G U28C A45C | ≤ 0.5
163 | C5A G41A A70G | 0.604
164 | C5G A15G U16A A20G U28A C30A C33A A36U A65U A69C | ≤ 0.5
165 | C5A G17A C49G | 0.532
166 | C5G A14U C24U C55G A70U | ≤ 0.5
167 | C5A G51A C61G | ≤ 0.5
